# Screening data from PubChem BioAssay.
# The list is not random: actives were taken first. Their share in the collection is about 3.3%.
# 5-HT1A blocker: blocks the human serotonin 5-HT1a receptor; AID 612; inhibition, % at 10 µM; CHO 5-HT1a Ga15 NFAT-bla reporter, antagonist mode; actives 0.68% (n = 62,000); P08908;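 active = inhibition above the mean of all tested compounds plus 3 SD, cut at about 43% in these data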;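 also: receptor stimulated by 5-CT agonist at 100 nM near EC80; beta-lactamase reporter measured by ratiometric fluorescence of a cleavable substrate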
# Target sequence (P08908 whole entry, looked up): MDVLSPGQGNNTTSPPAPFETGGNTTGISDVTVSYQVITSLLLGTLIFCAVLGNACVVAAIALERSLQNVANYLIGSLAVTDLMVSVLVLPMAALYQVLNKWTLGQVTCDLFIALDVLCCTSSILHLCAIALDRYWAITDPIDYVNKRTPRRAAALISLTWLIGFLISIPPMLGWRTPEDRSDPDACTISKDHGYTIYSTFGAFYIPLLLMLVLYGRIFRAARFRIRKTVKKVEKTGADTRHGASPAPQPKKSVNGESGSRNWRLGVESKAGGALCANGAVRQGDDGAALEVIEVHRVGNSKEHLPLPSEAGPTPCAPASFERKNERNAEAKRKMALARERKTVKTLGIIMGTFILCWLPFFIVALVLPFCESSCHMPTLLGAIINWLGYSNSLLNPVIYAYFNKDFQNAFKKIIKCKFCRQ
# HEK293 NFkB inh: inhibitors of the PMA/ionomycin-induced NF-kB reporter in HEK293 cells; HEK-293 NF-kB luciferase reporter, luminescence; inhibition, % at 3 µM; actives 0.21% (n = 62,000);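 active = inhibition above the mean of all tested compounds plus 3 SD, cut at about 40% in these data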
#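 Reagent: PMA plus ionomycin mix as NF-kB-activating stimulus. Assay system: NF-kB luciferase reporter HEK-293 cells. Technique: luminescence from luciferase substrate reagent. Incubation: 1 h compound pre-incubation, 16 h PMA/ionomycin at 37 °C. Benchmarks: DMSO only as uninhibited control, 10 µM reference inhibitor as full inhibition. Repeats: tested once.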
# HTR1E antagonist: 5-HT1E (human) receptor antagonism | P28566 | CHO 5-HT1E Ga15 NFAT-bla reporter, FRET, antagonist | inhibition, % at 6 µM | actives 0.99% (n = 65,000);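 active = inhibition above a set limit, the mean inhibition across every tested compound plus 3 SD, cut at about 29% in these data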;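 also: signal is the 460 over 535 nm emission ratio of beta-lactamase substrate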
# HTR1A agonist: 5-HT1a (human) receptor agonism | actives 0.56% (n = 65,000) | activation, % at 10 µM | P08908 | CHO 5-HT1a Ga15 NFAT-bla reporter, FRET ratio; 0% basal, 100% maximal reference agonist;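 active = activation above the screen-wide mean activation plus 3 SD, cut at about 19% in these data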
# Jurkat viability: cytotoxic compounds reducing Jurkat cell viability. Jurkat E6.1 viability, ATP luminescence, 48 h. inhibition, % at 4 µM. actives 1.2% (n = 56,000). AID 463;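 active = inhibition above the mean inhibition of all tested compounds plus 3 SD, cut at about 28% in these data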
# HTR1E agonist: 5-HT1E (human) receptor agonism | P28566 | CHO 5-HT1E Ga15 NFAT-bla reporter, FRET; 0% DMSO wells, 100% control agonist wells | activation, % at 6 µM | actives 0.69% (n = 65,000);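 active = activation above a set limit, the screen-wide mean activation plus 3 SD, cut at about 8.5% in these data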
# Numbers stand for hits; – = inactive; · = not tested or not shown.
SMILES,5-HT1A blocker,HEK293 NFkB inh,HTR1E antagonist,HTR1A agonist,Jurkat viability,HTR1E agonist
CC(=O)Oc1ccc(Oc2ccc(-c3noc(C)n3)cc2)cc1,–,–,–,–,34,–
Cc1ccc(S(=O)(=O)N2C(=O)CCC2C(=O)NCc2ccco2)cc1 (centres undefined),–,–,–,–,–,–
CCOC(=O)C(C(=O)OCC)c1cc(Br)c2noc3c2c1C(=O)c1ccccc1-3,48,–,32,–,·,–
N=c1ccn(Cc2ccc(Cl)c(Cl)c2)cc1,–,–,–,–,30,–
Clc1cccc(-c2cc3nc4c(c(N5CCOCC5)n3n2)CCCC4)c1,–,–,–,–,·,–
Cc1cccc(N2CCN(C(=O)Cn3nc(Cc4ccncc4)c4ccccc4c3=O)CC2)c1C,–,–,–,–,–,–
N#CC1=C(N)Oc2n[nH]c(-c3ccccc3)c2C1c1cccc(OC(=O)N2CCOCC2)c1 (centres undefined),–,–,–,–,–,11
COc1ccccc1-n1cnc2cc(NCc3ccco3)ccc21,–,–,34,–,58,–
CCSCCOC(=O)C1=C(C)NC(=O)NC1c1ccc2c(c1)OCO2 (centres undefined),–,–,–,200,–,–
Cn1cccc1C(=O)NS(=O)(=O)c1ccccc1Cl,–,–,–,25,–,–
CCOC(=O)c1oc2ccccc2c1NC(=O)c1cccc(OC)c1OC,–,–,34,–,–,–
COc1ccc(S(=O)(=O)N2CCC(n3cnc4cc(C(F)(F)F)ccc43)CC2)cc1,–,–,–,–,–,22
CCC(C)[C@@H](NC(=O)OC(C)(C)C)c1nnc(S(=O)(=O)Cc2cccc(C)c2)o1 (some centres undefined),51,–,–,–,–,–
O=C(O)CCCC(=O)Nc1nc(-c2ccc(F)cc2)cs1,–,–,–,–,–,–
CCN1CCN(C(=O)C2c3cc(OC)c(OC)cc3C(=O)N(C)C2c2ccc(SC)cc2)CC1 (centres undefined),59.7,–,–,–,·,–
COc1cc2c(cc1OC)CN(Cc1ccc(OC)c(C)c1OC)CC2,–,–,–,–,–,–
COCCN1CCn2c(nc3cc(NC(=O)c4ccc(OC)cc4)ccc32)C1,–,–,–,–,–,–
CCOC(=O)c1ccc(NC(=O)COC)cc1,–,–,–,–,–,–
O=C(CSc1nc2c(c(=O)n1-c1ccc(Cl)cc1)SCC2)Nc1ccc2c(c1)OCCO2,–,–,–,–,–,–
COc1ccc(CC(=O)Nc2cccc(-c3nnc(-c4ccccc4)o3)c2)cc1OC,–,–,–,–,33,–
CCOC(=O)Cc1csc(NC(=O)COc2ccc(N(C)S(=O)(=O)c3cccs3)cc2)n1,–,–,–,–,·,–
Cn1c(=O)c2c(nc(SCC(=O)N3CCc4ccccc43)n2Cc2ccccc2)n(C)c1=O,–,–,–,–,–,–
CCOc1cc2[nH]c(=O)n(CCCCC(=O)NC3CCCCC3)c(=O)c2cc1OCC,–,–,–,–,–,–
COC(=O)c1ccccc1NC1c2ccccc2C(=O)N1c1cccnc1 (centres undefined),–,–,–,56,–,–
COc1ccc(CC(=O)Nc2ccc(-c3nnc(-c4ccccc4)o3)cc2)cc1OC,–,–,–,–,–,–
SMILES,5-HT1A blocker,HEK293 NFkB inh,HTR1E antagonist,HTR1A agonist,Jurkat viability,HTR1E agonist
CCOC(=O)C1CCCN(S(=O)(=O)c2cccc3cccnc23)C1 (centres undefined),–,–,–,–,–,–
CC1=C(C(=O)OC2CCCCCCC2)C(c2ccc(O)cc2)NC(=O)N1 (centres undefined),–,–,29,–,–,–
O=C(Cn1cnc2ccccc2c1=O)NCc1ccco1,–,–,–,–,–,–
CCOC(=O)c1c(-c2ccc(C)o2)csc1NC(=O)COC(=O)c1cccs1,49.5,–,–,–,–,–
Cc1c(C)c2cc(Cl)c(O)c(CN3CCN(C)CC3)c2oc1=O,·,·,–,–,·,–
CCCOc1ccccc1C1CC(=O)NC(C)=C1C(=O)OCC(C)C (centres undefined),–,–,–,–,–,–
COc1ccc2cc(C(=O)NCc3ccco3)c(=Nc3ccc(C(=O)O)cc3)oc2c1,–,48,–,–,–,–
CCOC(=O)Cc1c(C)c2ccc(N(CC)CC)cc2oc1=O,–,–,–,25,–,–
CCCCOc1ccccc1C1CC(=O)NC2=C1C(=O)CCC2 (centres undefined),–,–,29,–,74,–
COCCCN(C(C)=O)c1nc(-c2ccc(OC)cc2)cs1,–,–,–,–,57,–
O=C1c2ccccc2NC(c2ccco2)N1O (centres undefined),–,–,–,–,–,–
CCOc1ccccc1-n1c(SCC(=O)NC(C)CC)nnc1-c1ccoc1C (centres undefined),–,–,–,–,–,–
Cc1c(-n2cc(C(=O)c3ccccc3O)cc(C#N)c2=O)c(=O)n(-c2ccccc2)n1C,–,–,–,325,–,–
COc1ccc(-c2nc3cc(NC(=O)Cc4ccc(OC)c(OC)c4)ccc3o2)cc1,–,–,–,–,73,–
Cc1ccc(N(C(C)C(=O)O)S(=O)(=O)c2c(C)n[nH]c2C)cc1 (centres undefined),–,–,–,–,–,–
CCC(C)C(NCc1cccc(C)c1)C(=O)O (centres undefined),–,–,–,–,·,–
Cc1ccc(-c2cc(C(F)(F)F)c(C#N)c(SCCC#N)n2)o1,–,–,–,33.5,–,–
CSc1nc2nc3c(c(=O)n2[nH]1)CN(Cc1ccccc1)CC3,–,–,–,–,101.7,–
CCOC(=O)c1cnc2c(OC)cccc2c1N1CCN(c2ccccc2OC)CC1,–,–,–,–,–,9.1
CCN(CC)CC(=O)Nc1ccc(-c2nc3cc(NC(=O)CN(CC)CC)ccc3o2)cc1,–,–,–,–,–,–
COc1ccc(O)c(-c2cc(-c3cccs3)[nH]n2)c1,51,–,–,–,–,–
Cc1ccc(-n2c(SCC(=O)N3CCOCC3)nnc2-c2cccnc2)cc1,–,–,–,–,–,–
N#CCCCCN1c2cccc3cccc(c23)S1(=O)=O,–,–,–,–,–,–
O=c1cc(CN2CCN(c3ccccc3)CC2)c2cc(O)c(-c3ccccc3)cc2o1,–,–,–,–,–,–
Cc1ccc(C(=O)CC2(O)C(=O)N(Cc3ccccc3Cl)c3ccccc32)o1 (centres undefined),–,–,–,–,–,16
CCOC(=O)N1CCC(NC(=O)c2cccc3c2C(=O)N(Cc2cccnc2)C3)CC1,–,–,–,–,–,–
CCOC(=O)N1CCC(NC(=O)CSc2cc(=O)n(C)c3ccc(Cl)cc23)CC1,–,–,–,–,–,–
N=c1c2c(-c3ccccc3)c(-c3ccccc3)n(Cc3ccco3)c2ncn1Cc1ccco1,57,–,–,–,47,–
N=c1c2c(-c3ccccc3)c(-c3ccccc3)n(Cc3ccccc3)c2ncn1CCCn1ccnc1,·,·,–,–,·,–
C=CCn1c(SCC(=O)c2cc(C)n(C(C)COC)c2C)nc2sc(C)c(C)c2c1=O (centres undefined),–,–,–,–,–,–
